Test results: ChEMBL document CHEMBL5338721, “Alkyl-substituted N-methylaryl-N'-aryl-4-aminobenzamides: A new series of small molecule inhibitors for Wip1 phosphatase” (Eur J Med Chem, 2022)
The source made the active and inactive calls. The calls are words filed in the database; no cut-off is given here.

Columns and labels:
Protein phosphatase 1D = target: T1, Protein phosphatase 1D (Homo sapiens, UniProt O15297); assay: Inhibition of recombinant human Wip1 (1 to 420 residues) using human ATM phosphopeptide (AFEEG-pS-QSTTIGY) as substrate incubated for 7 mins by Bio-mol green assay
T1 sequence (O15297 whole entry): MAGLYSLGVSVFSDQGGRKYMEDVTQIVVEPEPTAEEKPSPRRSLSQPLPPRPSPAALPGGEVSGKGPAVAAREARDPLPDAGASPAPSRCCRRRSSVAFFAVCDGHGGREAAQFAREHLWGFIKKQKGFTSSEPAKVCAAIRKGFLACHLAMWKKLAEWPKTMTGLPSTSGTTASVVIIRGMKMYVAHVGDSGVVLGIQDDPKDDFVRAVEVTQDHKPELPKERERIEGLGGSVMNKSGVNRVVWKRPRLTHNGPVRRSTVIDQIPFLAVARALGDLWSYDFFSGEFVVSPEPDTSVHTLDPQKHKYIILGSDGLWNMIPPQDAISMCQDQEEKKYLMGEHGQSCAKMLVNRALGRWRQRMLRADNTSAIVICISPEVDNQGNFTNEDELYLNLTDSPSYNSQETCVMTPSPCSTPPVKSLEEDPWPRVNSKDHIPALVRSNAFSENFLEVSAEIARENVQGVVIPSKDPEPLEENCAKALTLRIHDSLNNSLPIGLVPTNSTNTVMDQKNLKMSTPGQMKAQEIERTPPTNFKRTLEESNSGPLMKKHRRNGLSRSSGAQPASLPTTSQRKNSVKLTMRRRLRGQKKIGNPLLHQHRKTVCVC
Procedure, shortened: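 Released phosphate read by Biomol Green against phosphate standard curve; normalized to no-inhibitor (100%) and no-enzyme (0%). Screen at 100 μM; 9–10-point dose-response in triplicate, logistic fit for IC50 and Hill coefficient.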

[1] = target: T2, Protein phosphatase 1D (Homo sapiens) (UniProt O15297); assay: Inhibition of recombinant human Wip1 (1 to 420 residues) using human ATM phosphopeptide (AFEEG-pS-QSTTIGY) as substrate at 100 uM incubated for 7 mins by Bio-mol green assay relative to control
T2 sequence (whole entry): T1 sequence (O15297 whole entry)
Procedure, shortened: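 Recombinant Wip1 (1–420) with 100 μM ATM phosphopeptide in 50 mM Tris·HCl pH 7.5 buffer with 30 mM MgCl₂, 7 min at 30 °C. Compound given at a single 100 μM concentration. Released phosphate quantified by Biomol Green with a phosphate standard curve. Percent inhibition taken from activity normalized to no-inhibitor (100%) and no-enzyme (0%) controls.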

[2] = target: T3, Protein phosphatase 1A (Homo sapiens) (UniProt P35813); assay: Inhibition of PPM1A (unknown origin) using human p38alpha phosphopeptide as substrate upto 100 uM incubated for 7 mins by Biomol green assay
T3 sequence (whole entry): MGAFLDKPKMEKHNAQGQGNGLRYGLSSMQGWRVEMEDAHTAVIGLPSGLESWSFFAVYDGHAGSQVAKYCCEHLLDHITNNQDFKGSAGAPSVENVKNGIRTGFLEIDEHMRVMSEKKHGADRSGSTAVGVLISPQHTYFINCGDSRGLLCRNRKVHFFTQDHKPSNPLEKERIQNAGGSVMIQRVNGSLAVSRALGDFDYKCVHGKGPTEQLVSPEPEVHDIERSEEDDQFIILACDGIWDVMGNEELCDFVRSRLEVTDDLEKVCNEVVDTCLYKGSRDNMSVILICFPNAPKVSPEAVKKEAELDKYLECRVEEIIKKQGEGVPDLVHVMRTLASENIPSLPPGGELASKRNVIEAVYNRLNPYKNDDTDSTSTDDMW
Procedure, shortened: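 Substrate: 100 μM p38α (175–185, 180pT) phosphopeptide, mixed with compound or DMSO, then 8 nM PPM1A added. Buffer: 50 mM Tris·HCl pH 7.5, 0.1 mM EGTA, 1 mM DTT, 1 mM CHAPS, 0.1 mg/mL BSA, 30 mM MgCl₂. Incubation: 7 min at 30 °C. Stopped with Biomol Green, 20 min colour development at room temperature. Released phosphate read at 620 nm against a phosphate standard curve. Compounds tested up to 100 μM.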

[3] = target: T2, Protein phosphatase 1D (Homo sapiens); assay: Inhibition of recombinant human Wip1 (1 to 420 residues) using human ATM phosphopeptide (AFEEG-pS-QSTTIGY) as substrate at 100 uM incubated for 7 mins by Bio-mol green assay
Procedure, shortened: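 Purified recombinant Wip1 (1–420) incubated with compound and 100 μM ATM phosphopeptide for 7 min at 30 °C. Buffer: 50 mM Tris·HCl pH 7.5, EGTA, DTT, CHAPS, 0.1 mg/mL BSA, 30 mM MgCl₂. Phosphate measured by Biomol Green against a standard curve and normalized to no-inhibitor (100%) and no-enzyme (0%). Dose-response used 9–10 points, each in triplicate. IC50 from logistic fit (standard, or variable-slope giving a Hill coefficient).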

Compound | IC50 (Protein phosphatase 1D) [µM] | also measured
COc1cc(OC)cc(-c2ccc(CNc3ccc(C(=O)Nc4cccc(OP(=O)(O)O)c4)cc3CC3CCCCC3)cc2)c1 | 18 | –
O=C(Nc1cccc(OP(=O)(O)O)c1)c1ccc(NCc2ccc(-c3cccc(Cl)c3)cc2)c(CC2CCCCC2)c1 | 48 | –
CCCCC(CCCC)CNc1ccc(C(=O)Nc2cccc(OP(=O)(O)O)c2)cc1CC1CCCCC1 | 512 | –
O=C(Nc1cccc(OP(=O)(O)O)c1)c1ccc(NCc2ccc(F)cc2)c(Cc2ccccc2)c1 | 63 | –
O=C(O)c1cccc(CNc2ccccc2CCC2CCCCC2)c1 | – | inhibition [1]: 88%
O=C(O)c1cccc(CNc2ccccc2CC2CCCCC2)c1 | 74.8 | –
Nc1ccc(C(=O)Nc2cccc(OP(=O)(O)O)c2)cc1CC1CCCCC1 | 330 | –
O=C(Nc1cccc(OP(=O)(O)O)c1)c1ccc(NCc2cccnc2)c(CC2CCCCC2)c1 | 105 | –
O=C(NCCc1ccc(OP(=O)(O)O)cc1)c1ccc(NC(=O)c2ccc(F)cc2)c(CC2CCCCC2)c1 | 36 | –
Nc1ccccc1CCC1CCCCC1 | – | inhibition [1]: 3%
O=C(Nc1cccc(OP(=O)(O)O)c1)c1ccc(NC(=O)c2cccc(CNc3cccc(Cl)c3)c2)c(CC2CCCCC2)c1 | 7.2 | inhibition [2]: inactive
COc1ccc(CNc2ccc(C(=O)Nc3cccc(OP(=O)(O)O)c3)cc2CC2CCCCC2)cc1 | 37 | –
O=C(Nc1cccc(Cl)c1)c1cccc(CNc2ccc(C(=O)Nc3cccc(OP(=O)(O)O)c3)cc2CCC2CCCCC2)c1 | 32.7 | –
O=C(Nc1cccc(OP(=O)(O)O)c1)c1ccc(NCc2ccc(-c3ccc(Cl)cc3)cc2)c(CC2CCCCC2)c1 | 332 | –
O=C(Nc1cccc(OP(=O)(O)O)c1)c1ccc(NCc2ccc(F)cc2)cc1 | 683 | –
O=C(Nc1cccc(Cl)c1)c1ccc(CNc2ccc(C(=O)Nc3cccc(OP(=O)(O)O)c3)cc2CC2CCCCC2)cc1 | 11.1 | –
O=C(Nc1ccc(OP(=O)(O)O)cc1)c1ccc(NCc2ccc(F)cc2)c(CC2CCCCC2)c1 | 29 | –
O=C(Nc1cccc(Cl)c1)c1cccc(CNc2ccc(C(=O)Nc3cccc(O)c3)cc2CCC2CCCCC2)c1 | 1600 | –
COc1cccc(CNc2ccc(C(=O)Nc3cccc(OP(=O)(O)O)c3)cc2CC2CCCCC2)c1 | 139 | –

Compound | IC50 (Protein phosphatase 1D) [µM] | also measured
O=C(Nc1cccc(OP(=O)(O)O)c1)c1ccc(NCc2ccc(F)cc2)c(CC2CCCCC2)c1 | 28.1 | –
O=C(Nc1cccc(Cl)c1)c1cccc(CNc2ccc(C(=O)Nc3cccc(OP(=O)(O)O)c3)cc2C2CC3CCC2C3)c1 (stereo not given) | 24.7 | –
O=C(Nc1cccc(F)c1)c1cccc(CNc2ccc(C(=O)Nc3cccc(OP(=O)(O)O)c3)cc2CC2CCCCC2)c1 | 20.8 | –
O=C(Nc1cccc(OP(=O)(O)O)c1)c1ccc(NCc2ccc(-c3cccc(F)c3)cc2)c(CC2CCCCC2)c1 | 30 | –
O=C(Nc1cccc(OP(=O)(O)O)c1)c1ccc(NCc2cccc(F)c2)c(CC2CCCCC2)c1 | 28.5 | –
O=C(Nc1ccc2c(c1)OCO2)c1cccc(CNc2ccc(C(=O)Nc3cccc(OP(=O)(O)O)c3)cc2CC2CCCCC2)c1 | 35.2 | –
O=C(Nc1cccc(OP(=O)(O)O)c1)c1ccc(NCc2cc3ccccc3o2)c(CC2CCCCC2)c1 | 21.4 | –
O=C(Nc1cccc(OP(=O)(O)O)c1)c1ccc(NCCCc2ccccc2)c(CC2CCCCC2)c1 | 105 | –
O=C(Nc1cccc(OP(=O)(O)O)c1)c1ccc(NCc2ccc3ccccc3c2)c(CC2CCCCC2)c1 | 274 | –
COC(=O)c1ccc(NCc2cccc(C(=O)O)c2)c(CCC2CCCCC2)c1 | 48.4 | –
O=C(NCCCO)C1CCCCC1 | – | inhibition [3]: inactive
O=C(CCCCC1CCCCC1)NCCCO | – | inhibition [1]: 4%
COC(=O)c1ccc(NCc2cccc(C(=O)O)c2)c(CC2CCCCC2)c1 | 54.1 | –
O=C(Nc1cccc(Cl)c1)c1cccc(C(=O)Nc2ccc(C(=O)Nc3cccc(OP(=O)(O)O)c3)cc2CC2CCCCC2)c1 | 7.3 | inhibition [2]: inactive
Nc1ccccc1CC1CCCCC1 | – | inhibition [3]: inactive
O=C(CC1CCCCC1)NCCCO | – | inhibition [3]: inactive
O=C(CCCC1CCCCC1)NCCCO | – | inhibition [1]: 1%
O=C(Nc1cccc(Cl)c1)c1cccc(CNc2ccc(C(=O)Nc3cccc(OP(=O)(O)O)c3)cc2CC2CCCCC2)c1 | 3.8 | inhibition [2]: inactive
